# Reference: ChEMBL document CHEMBL3525967, “In vitro glucuronidation of the antibacterial triclocarban and its oxidative metabolites” (Drug Metab Dispos, 2012)
# Experiments:
# [1] = target: T1, UDP-glucuronosyltransferase 2B17 (Homo sapiens, UniProt O75795); assay: Drug metabolism assessed as human UGT2B17-mediated glucuronidation expressed in baculovirus infected insect sf9 cells incubated for 5 mins prior to UDPGA addition measured after 5 to 30 mins by LC-UV analysis; type: ADME
# T1 sequence (O75795 whole entry): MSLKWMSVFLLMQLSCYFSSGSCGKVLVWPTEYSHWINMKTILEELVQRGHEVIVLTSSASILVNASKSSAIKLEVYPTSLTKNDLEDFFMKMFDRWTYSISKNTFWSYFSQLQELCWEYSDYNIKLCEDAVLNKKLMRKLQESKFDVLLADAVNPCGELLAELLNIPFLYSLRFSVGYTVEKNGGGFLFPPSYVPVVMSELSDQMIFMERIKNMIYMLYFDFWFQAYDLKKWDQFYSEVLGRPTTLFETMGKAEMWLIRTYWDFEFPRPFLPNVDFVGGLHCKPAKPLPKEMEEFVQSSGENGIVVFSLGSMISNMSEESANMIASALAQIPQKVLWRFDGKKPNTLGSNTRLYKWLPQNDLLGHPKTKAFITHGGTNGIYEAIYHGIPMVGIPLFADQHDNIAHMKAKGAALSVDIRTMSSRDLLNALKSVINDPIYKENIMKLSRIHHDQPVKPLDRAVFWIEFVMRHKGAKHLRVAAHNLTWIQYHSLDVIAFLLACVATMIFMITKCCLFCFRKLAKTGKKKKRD
# Summary of the method: (§1)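 Microsomes or Sf-9 Supersomes (5 µg protein in 200 µL 100 mM potassium phosphate pH 7.4) pre-treated with alamethicin on ice 15 min; substrate 10 µM final (2% DMSO), MgCl2 and saccharolactone 10 mM each; 5 min preincubation at 37 °C, then UDPGA to start. Samples taken at 5, 10, 15, 30 min (or 2, 5, 10, 15 min) into ACN with internal standard; LC-UV-ESI-MS/MS.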
# [2] = target: T2, UDP-glucuronosyltransferase 1A8 (Homo sapiens, UniProt Q9HAW9); assay: Drug metabolism assessed as human UGT1A8-mediated glucuronidation expressed in baculovirus infected insect sf9 cells incubated for 5 mins prior to UDPGA addition measured after 5 to 30 mins by LC-UV analysis; type: ADME; summary of the method: as §1
# T2 sequence (Q9HAW9 whole entry): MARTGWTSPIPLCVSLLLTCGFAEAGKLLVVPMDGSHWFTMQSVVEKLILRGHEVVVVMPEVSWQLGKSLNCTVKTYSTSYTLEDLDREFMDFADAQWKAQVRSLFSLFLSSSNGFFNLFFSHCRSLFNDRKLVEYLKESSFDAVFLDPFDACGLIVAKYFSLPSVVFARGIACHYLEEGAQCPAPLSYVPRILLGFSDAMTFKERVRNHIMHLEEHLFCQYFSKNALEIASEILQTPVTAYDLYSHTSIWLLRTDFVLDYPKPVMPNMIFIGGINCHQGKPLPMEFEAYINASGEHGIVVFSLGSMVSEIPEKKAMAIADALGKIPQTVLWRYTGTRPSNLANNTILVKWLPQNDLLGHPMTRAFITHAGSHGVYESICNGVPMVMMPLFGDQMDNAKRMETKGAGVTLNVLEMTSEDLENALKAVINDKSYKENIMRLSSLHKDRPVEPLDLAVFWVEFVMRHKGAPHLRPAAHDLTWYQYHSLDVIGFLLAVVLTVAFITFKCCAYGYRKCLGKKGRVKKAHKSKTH
# [3] = target: T3, UDP-glucuronosyltransferase 1A4 (Homo sapiens, UniProt P22310); assay: Drug metabolism assessed as human UGT1A4-mediated glucuronidation expressed in baculovirus infected insect sf9 cells incubated for 5 mins prior to UDPGA addition measured after 5 to 30 mins by LC-UV analysis; type: ADME; summary of the method: as §1
# T3 sequence (P22310 whole entry): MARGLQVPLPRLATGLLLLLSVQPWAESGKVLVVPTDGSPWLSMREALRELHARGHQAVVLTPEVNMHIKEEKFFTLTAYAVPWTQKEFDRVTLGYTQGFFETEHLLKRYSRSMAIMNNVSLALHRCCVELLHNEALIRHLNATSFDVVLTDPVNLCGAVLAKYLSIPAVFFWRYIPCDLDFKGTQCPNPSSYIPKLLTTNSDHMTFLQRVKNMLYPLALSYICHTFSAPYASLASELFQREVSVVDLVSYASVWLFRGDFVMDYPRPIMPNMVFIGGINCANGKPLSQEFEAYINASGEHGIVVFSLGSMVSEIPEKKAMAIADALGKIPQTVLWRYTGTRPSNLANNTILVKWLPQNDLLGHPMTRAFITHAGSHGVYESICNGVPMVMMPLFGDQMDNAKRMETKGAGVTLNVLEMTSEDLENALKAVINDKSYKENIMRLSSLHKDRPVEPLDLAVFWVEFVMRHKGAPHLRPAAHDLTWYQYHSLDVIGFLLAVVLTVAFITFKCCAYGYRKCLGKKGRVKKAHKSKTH
# [4] = target: T4, UDP-glucuronosyltransferase 1A9 (Homo sapiens, UniProt O60656); assay: Drug metabolism assessed as human UGT1A9-mediated glucuronidation expressed in baculovirus infected insect sf9 cells incubated for 5 mins prior to UDPGA addition measured after 5 to 30 mins by LC-UV analysis; type: ADME; summary of the method: as §1
# T4 sequence (O60656 whole entry): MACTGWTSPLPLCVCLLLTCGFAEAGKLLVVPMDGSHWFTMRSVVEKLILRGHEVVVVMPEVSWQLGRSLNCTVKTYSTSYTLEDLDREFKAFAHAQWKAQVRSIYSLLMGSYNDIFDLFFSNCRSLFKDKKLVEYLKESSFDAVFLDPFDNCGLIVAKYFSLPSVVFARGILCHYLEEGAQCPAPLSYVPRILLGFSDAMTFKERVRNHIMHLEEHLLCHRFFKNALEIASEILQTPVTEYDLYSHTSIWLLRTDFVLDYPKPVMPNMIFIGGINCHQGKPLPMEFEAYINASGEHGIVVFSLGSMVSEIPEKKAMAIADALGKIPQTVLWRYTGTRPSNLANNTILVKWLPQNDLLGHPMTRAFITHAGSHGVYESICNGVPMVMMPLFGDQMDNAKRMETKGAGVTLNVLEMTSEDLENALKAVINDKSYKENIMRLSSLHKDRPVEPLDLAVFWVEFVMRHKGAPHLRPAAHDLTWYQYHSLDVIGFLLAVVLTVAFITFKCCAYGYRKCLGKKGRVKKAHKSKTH
# [5] = Drug metabolism in microsomes (unknown origin) assessed as retention time treated with 10 uM triclocarban by LC-UV-MS method; type: ADME, Microsome
# [6] = Drug metabolism in human intestinal microsomes assessed as glucuronidation incubated for 5 mins prior to UDPGA addition measured after 5 to 30 mins by LC-UV analysis; type: ADME, Intestine, Microsome; summary of the method: as §1
# [7] = test system: Liver microsome; assay: Drug metabolism in Sprague-Dawley rat liver microsomes assessed as glucuronidation incubated for 5 mins prior to UDPGA addition measured after 5 to 30 mins by LC-UV analysis; type: ADME; summary of the method: as §1
# [8] = Drug metabolism in microsomes (unknown origin) assessed as retention time at 10 uM by LC-UV-MS method; type: ADME, Microsome
# Summary of the method: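 Retention times were measured on a C18 column (2 × 100 mm, 2.2 µm) at 300 µL/min. Solvent A was 25 mM ammonium acetate with 0.1% acetic acid; solvent B was ACN. Gradient: 30% B isocratic for 2 min, convex 30–85% B to 7.5 min, then […]. Detection was UV at 265 nm and ESI-MS in SRM mode.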
Drug metabolism [1],Drug metabolism [2],Drug metabolism [3],Drug metabolism [4],Retention_time [5],Drug metabolism [6],Drug metabolism [7],SMILES,Retention_time [8]
metabolite_not_detected,5700 pmol/min/mg,metabolite_not_detected,1200 pmol/min/mg,6.81 min,5700 pmol/min/mg,2600 pmol/min/mg,O=C(Nc1ccc(Cl)c(Cl)c1)Nc1ccc(Cl)cc1O,
metabolite_not_detected,5000 pmol/min/mg,metabolite_not_detected,2400 pmol/min/mg,7.45 min,3900 pmol/min/mg,5500 pmol/min/mg,O=C(Nc1ccc(Cl)cc1)Nc1cc(Cl)c(Cl)cc1O,
metabolite_not_detected,9400 pmol/min/mg,metabolite_not_detected,840 pmol/min/mg,4.61 min,7100 pmol/min/mg,8700 pmol/min/mg,O=C(Nc1ccc(Cl)c(O)c1)Nc1ccc(Cl)c(Cl)c1,
,,,,,,,O=C(Nc1ccc(Cl)cc1)Nc1ccc(Cl)c(Cl)c1 [TRICLOCARBAN],5.1 min
